Active and inactive are the calls of the source. The rule behind the calls is not given here.
Key:
Histone deacetylase 1 = Histone deacetylase 1 (Homo sapiens, UniProt Q13547); test: Inhibition of C-terminal His/FLAG-tagged full length recombinant human HDAC1 expressed in baculovirus expression system assessed as release of 7-amino-4-methylcoumarin by fluorogenic assay
[1] = Antiproliferative activity against human HL60 cells after 48 hrs by SRB assay; type: functional, HL-60
How it was run: (§1)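 Cells grown in RPMI 1640 with 10% FBS and antibiotics, then seeded in medium with 5% FBS. A T0 plate was fixed with 10% TCA at 24 h. Remaining cells were exposed to compound or DMSO for 48 h, TCA-fixed, and stained with 0.4% SRB in 1% acetic acid. Dye was solubilized in 10 mM Trizma base and read at 515 nm.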

[2] = Antiproliferative activity against human HCT116 cells after 48 hrs by SRB assay; type: functional, HCT-116; how it was run: as §1
[3] = Antiproliferative activity against human PC3 cells after 48 hrs by SRB assay; type: functional, PC-3; how it was run: as §1
[4] = Antiproliferative activity against human A549 cells after 48 hrs by SRB assay; type: functional; how it was run: as §1
Histone deacetylase 2 = Histone deacetylase 2 (Homo sapiens, UniProt Q92769); test: Inhibition of full length recombinant human HDAC2 expressed in baculovirus expression system assessed as release of 7-amino-4-methylcoumarin by fluorogenic assay
Histone deacetylase 2, sequence (Q92769 whole entry): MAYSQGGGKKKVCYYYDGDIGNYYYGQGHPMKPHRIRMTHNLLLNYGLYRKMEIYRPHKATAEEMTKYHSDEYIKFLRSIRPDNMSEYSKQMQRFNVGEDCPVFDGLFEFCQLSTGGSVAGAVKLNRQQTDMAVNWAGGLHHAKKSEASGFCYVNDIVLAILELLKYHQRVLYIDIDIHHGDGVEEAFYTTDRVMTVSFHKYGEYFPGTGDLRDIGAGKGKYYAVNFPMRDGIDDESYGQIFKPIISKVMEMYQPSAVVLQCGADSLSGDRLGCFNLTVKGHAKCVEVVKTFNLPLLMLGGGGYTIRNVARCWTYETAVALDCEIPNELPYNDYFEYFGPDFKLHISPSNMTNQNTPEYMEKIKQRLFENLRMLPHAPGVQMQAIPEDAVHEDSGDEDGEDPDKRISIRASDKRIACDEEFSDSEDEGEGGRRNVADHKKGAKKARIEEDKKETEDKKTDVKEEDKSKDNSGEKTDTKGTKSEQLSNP

[5] = molecular target: T1, Protein deacetylase HDAC6 (Homo sapiens, UniProt Q9UBN7); test: Inhibition of full length recombinant human HDAC6 expressed in baculovirus expression system assessed as release of 7-amino-4-methylcoumarin by fluorogenic assay
T1 sequence (Q9UBN7 whole entry): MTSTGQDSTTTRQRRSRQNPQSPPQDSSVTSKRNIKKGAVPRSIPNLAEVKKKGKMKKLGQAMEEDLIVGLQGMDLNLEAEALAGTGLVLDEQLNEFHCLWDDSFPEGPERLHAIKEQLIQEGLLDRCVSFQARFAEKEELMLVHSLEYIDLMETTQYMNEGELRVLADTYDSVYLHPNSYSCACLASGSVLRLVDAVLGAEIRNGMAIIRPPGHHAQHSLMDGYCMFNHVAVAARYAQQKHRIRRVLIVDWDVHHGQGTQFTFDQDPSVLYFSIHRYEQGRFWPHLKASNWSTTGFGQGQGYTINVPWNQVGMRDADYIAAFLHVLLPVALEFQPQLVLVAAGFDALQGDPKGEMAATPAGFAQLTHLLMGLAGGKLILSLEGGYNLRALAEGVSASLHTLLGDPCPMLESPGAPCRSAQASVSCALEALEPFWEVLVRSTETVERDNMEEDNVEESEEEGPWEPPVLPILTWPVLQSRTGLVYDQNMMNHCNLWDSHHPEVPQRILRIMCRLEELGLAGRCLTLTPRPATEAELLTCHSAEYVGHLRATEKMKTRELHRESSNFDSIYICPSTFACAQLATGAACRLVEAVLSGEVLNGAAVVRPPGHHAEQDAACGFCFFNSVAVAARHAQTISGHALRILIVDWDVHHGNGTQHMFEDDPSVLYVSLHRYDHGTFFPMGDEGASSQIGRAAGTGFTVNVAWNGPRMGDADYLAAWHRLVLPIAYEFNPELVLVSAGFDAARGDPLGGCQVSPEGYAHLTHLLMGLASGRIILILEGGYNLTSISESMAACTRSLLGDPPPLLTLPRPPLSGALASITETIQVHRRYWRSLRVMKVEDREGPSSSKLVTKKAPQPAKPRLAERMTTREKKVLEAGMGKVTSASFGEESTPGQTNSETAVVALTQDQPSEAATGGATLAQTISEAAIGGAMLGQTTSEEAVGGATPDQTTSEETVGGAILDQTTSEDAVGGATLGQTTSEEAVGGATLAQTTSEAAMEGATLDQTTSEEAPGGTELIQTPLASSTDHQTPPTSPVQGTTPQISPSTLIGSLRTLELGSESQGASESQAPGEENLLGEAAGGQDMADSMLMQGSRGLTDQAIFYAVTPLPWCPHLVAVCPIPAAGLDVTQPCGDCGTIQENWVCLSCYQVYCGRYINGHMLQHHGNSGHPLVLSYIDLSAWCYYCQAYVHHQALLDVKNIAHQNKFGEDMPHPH

Histone deacetylase 8 = molecular target: T2, Histone deacetylase 8 (Homo sapiens, UniProt Q9BY41); test: Inhibition of His-tagged full length recombinant human HDAC8 expressed in baculovirus expression system assessed as release of 7-amino-4-methylcoumarin by fluorogenic assay
T2 sequence (Q9BY41 whole entry): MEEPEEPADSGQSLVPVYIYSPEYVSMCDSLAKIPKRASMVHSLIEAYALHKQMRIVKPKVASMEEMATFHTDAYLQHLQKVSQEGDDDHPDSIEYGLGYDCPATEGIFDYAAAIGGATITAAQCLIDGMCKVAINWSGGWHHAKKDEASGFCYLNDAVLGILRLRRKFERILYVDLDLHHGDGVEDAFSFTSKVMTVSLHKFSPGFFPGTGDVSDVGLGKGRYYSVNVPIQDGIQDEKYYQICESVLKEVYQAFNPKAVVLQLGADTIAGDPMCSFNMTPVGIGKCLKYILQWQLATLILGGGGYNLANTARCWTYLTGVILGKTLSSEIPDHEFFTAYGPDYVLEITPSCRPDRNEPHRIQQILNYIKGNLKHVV

HCT-116 [6] = conditions: Homo sapiens, at 0.3 µM
PC-3 = conditions: Homo sapiens, at 0.3 µM
HCT-116 [7] = test: Antitumor activity in human HCT116 cells xenografted in nude mouse assessed as tumor growth inhibition administered daily through oral route; type: functional, cell-based
How it was run: (§2)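 Male nude mice, 8 weeks old, implanted s.c. in the right flank with 1 x 10^7 log-phase HCT116 cells in PBS. Four groups of 7 received vehicle, 50 or 100 mg/kg test compound, or 200 mg/kg reference p.o. daily to endpoint, dosed at 10 mL/kg scaled to body weight. Tumor volume was taken as (w² × l)/2, and mice were monitored for adverse effects.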

[8] = Antitumor activity against human HCT116 cells xenografted in nude mouse assessed as tumor growth inhibition at 50 mg/kg, po qd; type: functional; conditions: HCT-116, po, read-out: TGI; how it was run: as §2
[9] = Antitumor activity against human HCT116 cells xenografted in nude mouse assessed as tumor growth inhibition at 100 mg/kg, po qd; type: functional; conditions: HCT-116, po, read-out: TGI; how it was run: as §2
Mus musculus [10] = test: Toxicity in nude mouse xenografted with human HCT116 cells assessed as change in body weight at 50 to 100 mg/kg, po qd; type: organism-based, HCT-116; conditions: in vivo
Mus musculus [11] = test: Toxicity in nude mouse xenografted with human HCT116 cells assessed as change in body weight at 200 mg/kg, po qd; type: organism-based, HCT-116; conditions: in vivo

Histone deacetylase 1, sequence (Q13547 whole entry): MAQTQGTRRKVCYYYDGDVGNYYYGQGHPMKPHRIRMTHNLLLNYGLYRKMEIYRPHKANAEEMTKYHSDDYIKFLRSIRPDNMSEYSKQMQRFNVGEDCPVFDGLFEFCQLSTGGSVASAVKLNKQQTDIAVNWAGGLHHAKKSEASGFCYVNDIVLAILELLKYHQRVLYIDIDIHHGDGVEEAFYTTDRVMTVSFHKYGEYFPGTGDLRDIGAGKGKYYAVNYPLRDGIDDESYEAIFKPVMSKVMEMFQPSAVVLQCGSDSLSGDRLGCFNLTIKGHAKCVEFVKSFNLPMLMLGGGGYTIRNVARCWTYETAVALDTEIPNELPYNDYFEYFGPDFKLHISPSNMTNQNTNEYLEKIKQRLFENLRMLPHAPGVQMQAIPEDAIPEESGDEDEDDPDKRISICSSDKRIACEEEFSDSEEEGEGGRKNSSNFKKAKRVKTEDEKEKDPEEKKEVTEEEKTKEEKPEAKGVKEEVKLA

O=C(/C=C/c1cccc(S(=O)(=O)c2ccc3cccc(F)c3n2)c1)NO
IC50 (Histone deacetylase 1): 5.74 nM
GI50 ([1]; Homo sapiens, HL-60, 48 h): 720 nM
GI50 ([2]; Homo sapiens, HCT-116, 48 h): 440 nM
GI50 ([3]; Homo sapiens, PC-3, 48 h): 320 nM
GI50 ([4]; Homo sapiens, A549, 48 h): 640 nM
IC50 (Histone deacetylase 2): 15 nM
IC50 [5]: 5.89 nM
IC50 (Histone deacetylase 8): 200 nM
inhibition (HCT-116 [6]): Active
inhibition (PC-3): Active

O=C(/C=C/c1ccc(C(=O)c2ccc3ccccc3n2)cc1)NO
GI50 ([1]; Homo sapiens, HL-60, 48 h): 1150 nM
GI50 ([2]; Homo sapiens, HCT-116, 48 h): 360 nM
GI50 ([3]; Homo sapiens, PC-3, 48 h): 560 nM
GI50 ([4]; Homo sapiens, A549, 48 h): 1130 nM

O=C(/C=C/c1cccc(S(=O)(=O)c2ccccn2)c1)NO
GI50 ([1]; Homo sapiens, HL-60, 48 h): 1980 nM
GI50 ([2]; Homo sapiens, HCT-116, 48 h): 1480 nM
GI50 ([3]; Homo sapiens, PC-3, 48 h): 2650 nM
GI50 ([4]; Homo sapiens, A549, 48 h): 1710 nM

COc1ccc(S(=O)(=O)c2ccc3ccc(/C=C/C(=O)NO)cc3n2)cc1
GI50 ([1]; Homo sapiens, HL-60, 48 h): 830 nM
GI50 ([2]; Homo sapiens, HCT-116, 48 h): 240 nM
GI50 ([3]; Homo sapiens, PC-3, 48 h): 1010 nM
GI50 ([4]; Homo sapiens, A549, 48 h): 1510 nM

O=C(/C=C/c1cccc(S(=O)(=O)c2ccc3ccccc3n2)c1)NO
IC50 (Histone deacetylase 1): 14 nM
GI50 ([1]; Homo sapiens, HL-60, 48 h): 290 nM
GI50 ([2]; Homo sapiens, HCT-116, 48 h): 80 nM
GI50 ([3]; Homo sapiens, PC-3, 48 h): 150 nM
GI50 ([4]; Homo sapiens, A549, 48 h): 270 nM
IC50 (Histone deacetylase 2): 11.5 nM
IC50 [5]: 15 nM
IC50 (Histone deacetylase 8): 130 nM
TGI (HCT-116 [7]): Dose-dependent effect
inhibition in vivo at 50 mg/kg [8]: 32.2%
inhibition in vivo at 100 mg/kg [9]: 58.8%
Activity (Mus musculus [10]): Non-Toxic
inhibition (HCT-116 [6]): Active
inhibition (PC-3): Active

O=C(/C=C/c1cccc(S(=O)(=O)Nc2ccccc2)c1)NO [BELINOSTAT]
GI50 ([1]; Homo sapiens, HL-60, 48 h): 1090 nM
GI50 ([2]; Homo sapiens, HCT-116, 48 h): 130 nM
GI50 ([3]; Homo sapiens, PC-3, 48 h): 390 nM
GI50 ([4]; Homo sapiens, A549, 48 h): 780 nM
IC50 [5]: 50 nM
inhibition (HCT-116 [6]): Active
inhibition (PC-3): Active

O=C(/C=C/c1cccc(C(=O)c2ccc3ccccc3n2)c1)NO
GI50 ([1]; Homo sapiens, HL-60, 48 h): 1230 nM
GI50 ([2]; Homo sapiens, HCT-116, 48 h): 350 nM
GI50 ([3]; Homo sapiens, PC-3, 48 h): 470 nM
GI50 ([4]; Homo sapiens, A549, 48 h): 840 nM

O=C(/C=C/c1cccc(S(=O)(=O)c2ccc3cc(Cl)ccc3n2)c1)NO
GI50 ([1]; Homo sapiens, HL-60, 48 h): 1330 nM
GI50 ([2]; Homo sapiens, HCT-116, 48 h): 920 nM
GI50 ([3]; Homo sapiens, PC-3, 48 h): 760 nM
GI50 ([4]; Homo sapiens, A549, 48 h): 1010 nM

COc1ccc(S(=O)(=O)c2ccc3c(/C=C/C(=O)NO)cccc3n2)cc1
GI50 ([1]; Homo sapiens, HL-60, 48 h): > 10000 nM
GI50 ([2]; Homo sapiens, HCT-116, 48 h): > 10000 nM
GI50 ([3]; Homo sapiens, PC-3, 48 h): > 10000 nM
GI50 ([4]; Homo sapiens, A549, 48 h): > 10000 nM

COc1ccc2nc(S(=O)(=O)c3cccc(/C=C/C(=O)NO)c3)ccc2c1
GI50 ([1]; Homo sapiens, HL-60, 48 h): 720 nM
GI50 ([2]; Homo sapiens, HCT-116, 48 h): 240 nM
GI50 ([3]; Homo sapiens, PC-3, 48 h): 280 nM
GI50 ([4]; Homo sapiens, A549, 48 h): 350 nM

O=C(CCCCCCC(=O)Nc1ccccc1)NO [VORINOSTAT]
GI50 [1]: 1740 nM
GI50 [2]: 150 nM
GI50 [3]: 730 nM
GI50 [4]: 1020 nM
Activity (Mus musculus [11]): Non-Toxic

COc1ccc(S(=O)(=O)c2ccc3cccc(/C=C/C(=O)NO)c3n2)cc1
GI50 ([1]; Homo sapiens, HL-60, 48 h): 1170 nM
GI50 ([2]; Homo sapiens, HCT-116, 48 h): 310 nM
GI50 ([3]; Homo sapiens, PC-3, 48 h): 790 nM
GI50 ([4]; Homo sapiens, A549, 48 h): 1320 nM

COc1ccc(S(=O)(=O)c2nc3ccccc3cc2/C=C/C(=O)NO)cc1
GI50 ([1]; Homo sapiens, HL-60, 48 h): > 10000 nM
GI50 ([2]; Homo sapiens, HCT-116, 48 h): > 10000 nM
GI50 ([3]; Homo sapiens, PC-3, 48 h): > 10000 nM
GI50 ([4]; Homo sapiens, A549, 48 h): > 10000 nM

COc1ccc(S(=O)(=O)c2ccc3cc(/C=C/C(=O)NO)ccc3n2)cc1
GI50 ([1]; Homo sapiens, HL-60, 48 h): 1140 nM
GI50 ([2]; Homo sapiens, HCT-116, 48 h): 1390 nM
GI50 ([3]; Homo sapiens, PC-3, 48 h): 1350 nM
GI50 ([4]; Homo sapiens, A549, 48 h): 4750 nM

O=C(/C=C/c1ccc(S(=O)(=O)c2ccc3ccccc3n2)cc1)NO
GI50 ([1]; Homo sapiens, HL-60, 48 h): 800 nM
GI50 ([2]; Homo sapiens, HCT-116, 48 h): 310 nM
GI50 ([3]; Homo sapiens, PC-3, 48 h): 490 nM
GI50 ([4]; Homo sapiens, A549, 48 h): 880 nM

O=C(/C=C/c1cccc(S(=O)(=O)c2ccc3cccc(Cl)c3n2)c1)NO
GI50 ([1]; Homo sapiens, HL-60, 48 h): 2640 nM
GI50 ([2]; Homo sapiens, HCT-116, 48 h): 1310 nM
GI50 ([3]; Homo sapiens, PC-3, 48 h): 1350 nM
GI50 ([4]; Homo sapiens, A549, 48 h): 1420 nM
